Measurements: ChEMBL document CHEMBL2040747, “Synthesis and biological evaluation of isoxazole, oxazole, and oxadiazole containing heteroaryl analogs of biaryl ureas as DGAT1 inhibitors” (Eur J Med Chem, 2012)
Converted amounts (≈) assume the structure as drawn.

Key:
[1] = system: Mus musculus; assay: Antiobesity activity in Swiss mouse assessed as reduction in plasma triglyceride level at 3 mg/kg, po measured after 4 hrs by fat tolerance test; type: functional; design: scale not given: the % may be the effect or the level left
In short: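 Fasted Swiss mice (4-5 weeks, 25-30 g) gavaged with test compound at 3 mg/kg as a suspension in 0.5% CMC with Tween 80, or with vehicle. Olive oil bolus (10 ml/kg) given 1 h later. Plasma TG measured by kit at 1, 2, 3 and 4 h. AUC0-4h expressed relative to vehicle (100%). Mean ± SEM, n = 8.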

[2] = Aqueous solubility of the compound at pH 7.4 after 24 hrs; type: physicochemical; settings: aqueous medium
[3] = target: Diacylglycerol O-acyltransferase 1 (Homo sapiens) (UniProt O75907); assay: Inhibition of human DGAT1 assessed as conversion of [14C]-oleoyl-CoA to [14C]-triglyceride at 1 uM after 10 mins by scintillation counting
Diacylglycerol O-acyltransferase 1 (Homo sapiens), sequence (O75907 whole entry, looked up): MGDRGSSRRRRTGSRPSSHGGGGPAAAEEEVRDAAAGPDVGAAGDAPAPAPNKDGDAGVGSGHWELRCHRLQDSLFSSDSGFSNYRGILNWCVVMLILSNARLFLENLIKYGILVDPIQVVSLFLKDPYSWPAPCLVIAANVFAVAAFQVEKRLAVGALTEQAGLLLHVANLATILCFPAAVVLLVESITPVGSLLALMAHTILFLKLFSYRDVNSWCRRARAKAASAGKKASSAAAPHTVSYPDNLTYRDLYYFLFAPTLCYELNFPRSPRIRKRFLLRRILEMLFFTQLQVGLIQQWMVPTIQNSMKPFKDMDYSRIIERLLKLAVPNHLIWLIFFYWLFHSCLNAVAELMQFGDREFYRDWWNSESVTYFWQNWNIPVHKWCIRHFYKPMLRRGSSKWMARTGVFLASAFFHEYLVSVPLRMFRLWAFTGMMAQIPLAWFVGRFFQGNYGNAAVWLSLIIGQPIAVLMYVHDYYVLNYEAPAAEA

Structure (SMILES)	Activity [1] [%]	solubility at 24 h [2] [µg/mL]	inhibition [3] [%]
CC(C)[C@H](NC(=O)c1cc(-c2ccc(Nc3nc4ccc(F)cc4s3)cc2)no1)C(=O)O	29	60 (≈ 132 µM)	–
CC(C)[C@H](NC(=O)c1ncc(-c2ccc(NC(=O)Nc3ccc(Cl)cc3)cc2)o1)C(=O)O	–	–	59
Cc1ccccc1S(=O)(=O)NC(=O)Nc1ccc(-c2cc(C(=O)N[C@H](C(=O)O)C(C)C)on2)cc1	–	–	26
CC(C)[C@H](NC(=O)c1nc(-c2ccc(NC(=O)Nc3cccc(Cl)c3)cc2)no1)C(=O)O	–	–	71
Cc1ccc(NC(=O)Nc2ccc(-c3cc(C(=O)N[C@H](C(=O)O)C(C)C)on3)cc2)cc1	79	380 (≈ 871 µM)	80
CC(C)[C@H](NC(=O)c1ncc(-c2ccc(NC(=O)Nc3ccc(Cl)cc3F)cc2)o1)C(=O)O	–	–	70
Cc1ccc(NC(=O)Nc2ccc(-c3noc(C(=O)N[C@H](C(=O)O)C(C)C)n3)cc2)cc1	–	–	61
CC(C)[C@H](NC(=O)c1cc(-c2ccc(NC(=O)Nc3ccc(Cl)cc3Oc3ccccc3)cc2)no1)C(=O)O	35	140 (≈ 255 µM)	91
CC(C)[C@H](NC(=O)c1ccc(-c2ccc(Nc3nc4ccc(F)cc4s3)cc2)cc1)C(=O)O	84	10 (≈ 21.6 µM)	–
CC(C)[C@H](NC(=O)c1ncc(-c2ccc(NC(=O)Nc3ccc(Cl)cc3Oc3ccccc3)cc2)o1)C(=O)O	–	–	91
CC(C)[C@H](NC(=O)c1ncc(-c2ccc(NC(=O)Nc3cccc(C(F)(F)F)c3)cc2)o1)C(=O)O	–	–	75
CC(C)[C@H](NC(=O)c1cc(-c2ccc(OCc3ccc(F)cc3)cc2)no1)C(=O)O	–	–	18
Cc1ccc(NC(=O)Nc2ccc(-c3cc(C(=O)N[C@H](C(=O)O)C(C)C)on3)cc2)cc1C	–	–	83
CC(C)[C@H](NC(=O)c1cc(-c2ccc(NC(=O)Nc3ccc(F)cc3F)cc2)no1)C(=O)O	–	–	85
COc1ccc(NC(=O)Nc2ccc(-c3cc(C(=O)N[C@H](C(=O)O)C(C)C)on3)cc2)cc1	90	430 (≈ 950 µM)	–
CC(C)[C@H](NC(=O)c1cc(-c2ccc(NC(=O)Nc3cccc(Cl)c3)cc2)no1)C(=O)O	–	–	84
CC(C)[C@H](NC(=O)c1cc(-c2ccc(NC(=O)Nc3ccc(Cl)cc3)cc2)no1)C(=O)O	–	–	84

Structure (SMILES)	Activity [1] [%]	solubility at 24 h [2] [µg/mL]	inhibition [3] [%]
CC(C)[C@H](NC(=O)c1cc(-c2ccc(NS(=O)(=O)c3c(F)cccc3F)cc2)no1)C(=O)O	–	–	23
CC(C)[C@H](NC(=O)c1cc(-c2ccc(NC(=O)[C@H](O)c3ccccc3)cc2)no1)C(=O)O	–	–	59
CC(C)[C@H](NC(=O)c1cc(-c2ccc(NC(=O)Nc3ccccc3Cl)cc2)no1)C(=O)O	–	–	90
CC(C)[C@H](NC(=O)c1cc(-c2ccc(NC(=O)Nc3ccc(Cl)cc3F)cc2)no1)C(=O)O	–	–	90
CC(C)[C@H](NC(=O)c1cc(-c2ccc(NC(=O)C(=O)Nc3cccc(C(F)(F)F)c3)cc2)no1)C(=O)O	–	–	16
CC(C)[C@H](NC(=O)c1ncc(-c2ccc(NC(=O)Nc3cccc(Cl)c3)cc2)o1)C(=O)O	–	–	72
CC(C)[C@H](NC(=O)c1cc(-c2ccc(NC(=O)Nc3ccc(F)cc3)cc2)no1)C(=O)O	–	–	78
CC(C)[C@H](NC(=O)c1nc(-c2ccc(NC(=O)Nc3ccc(F)cc3)cc2)no1)C(=O)O	–	–	61
CC(C)[C@H](NC(=O)c1cc(-c2ccc(NC(=O)c3ccc(F)cc3)cc2)no1)C(=O)O	–	–	44
CC(C)[C@H](NC(=O)c1nc(-c2ccc(NC(=O)Nc3ccc(Cl)cc3)cc2)no1)C(=O)O	–	–	40
CC(C)[C@H](NC(=O)c1nc(-c2ccc(NC(=O)Nc3ccccc3Cl)cc2)no1)C(=O)O	–	–	62
Cc1ccc(NC(=O)Nc2ccc(-c3cnc(C(=O)N[C@H](C(=O)O)C(C)C)o3)cc2)cc1C	–	–	69
CC(C)[C@H](NC(=O)c1nc(-c2ccc(NC(=O)Nc3ccc(F)cc3F)cc2)no1)C(=O)O	–	–	75
CC(C)[C@H](NC(=O)c1nc(-c2ccc(NC(=O)Nc3cccc(C(F)(F)F)c3)cc2)no1)C(=O)O	–	–	48
CC(C)[C@H](NC(=O)c1cc(-c2ccc(NC(=O)Nc3cccc(C(F)(F)F)c3)cc2)no1)C(=O)O	–	–	85
CC(C)[C@H](NC(=O)c1cc(-c2ccc(NC(=S)Nc3ccccc3F)cc2)no1)C(=O)O	–	–	72
CC(C)[C@H](NC(=O)c1ncc(-c2ccc(NC(=O)Nc3ccccc3Cl)cc2)o1)C(=O)O	–	–	80
